The values below come from ChEMBL document CHEMBL1255541, “Novel indoline-1- or 3,4-dihydroquinoline-1(2H)-substituted carbothiohydrazides as TPO receptor agonists” (Bioorg Med Chem Lett, 2010).

Molecules are shown by their SMILES.

Data set [1] is described as follows: Cmax in rat at 5 mg/kg, po. Format: ADME, organism-based. Set-up: dose 5 mg/kg, route oral. To be noted: in vivo. In a few lines: (§1)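 Test substances given as ethanolamine salts, orally at 5 mg/kg to rats. Plasma concentration–time profiles were used to derive apparent total plasma clearance (CLz/F), half-life, AUC0–t and peak plasma concentration (Cmax). Values are reported as mean ± spread.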

A short description of data set [2]: Half life in rat at 5 mg/kg, po. Format: ADME, organism-based. Set-up: dose 5 mg/kg, route oral. Conditions: in vivo. In a few lines:
as §1

Data set [3] can be described thus: AUC (0 to t) in rat at 5 mg/kg, po. The class given is ADME, organism-based. Set-up: dose 5 mg/kg, route oral. To be noted: plasma. In a few lines: as §1
Data set [4] can be described thus: Apparent total plasma clearance in rat at 5 mg/kg, po. Format: ADME, organism-based. Set-up: dose 5 mg/kg, route oral. To be noted: read-out: CLt/F (converted). An outline of the steps: as §1
The next data set deals with T1, Thrombopoietin receptor (Homo sapiens, UniProt P40238).
T1 sequence (P40238 whole entry): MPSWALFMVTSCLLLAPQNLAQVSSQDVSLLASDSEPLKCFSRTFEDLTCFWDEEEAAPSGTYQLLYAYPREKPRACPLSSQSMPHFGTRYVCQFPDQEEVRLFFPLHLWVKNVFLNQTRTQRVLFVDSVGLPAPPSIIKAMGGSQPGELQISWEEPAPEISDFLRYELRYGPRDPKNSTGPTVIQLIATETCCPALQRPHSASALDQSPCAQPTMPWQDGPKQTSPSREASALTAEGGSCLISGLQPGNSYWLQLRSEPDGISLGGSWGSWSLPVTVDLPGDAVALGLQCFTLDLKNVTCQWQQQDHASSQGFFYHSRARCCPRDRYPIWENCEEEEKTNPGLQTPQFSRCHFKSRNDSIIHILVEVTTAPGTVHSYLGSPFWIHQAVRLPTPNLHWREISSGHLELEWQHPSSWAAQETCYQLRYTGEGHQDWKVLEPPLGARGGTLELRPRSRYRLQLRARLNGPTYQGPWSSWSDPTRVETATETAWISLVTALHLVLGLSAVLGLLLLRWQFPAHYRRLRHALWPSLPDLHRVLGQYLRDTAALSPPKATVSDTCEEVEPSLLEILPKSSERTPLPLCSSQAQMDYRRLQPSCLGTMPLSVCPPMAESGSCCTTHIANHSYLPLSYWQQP
The experiment in a line: Agonist activity at human TPOR expressed.

In data set [5] the target is T2, Thrombopoietin receptor (Homo sapiens) (UniProt P40238).
T2 sequence (whole entry): T1 sequence (P40238 whole entry)
The data set is described as follows: Agonist activity at human TPOR expressed in mouse BaF3 cells at 150 nM.

The target in data set [6] is T2, Thrombopoietin receptor (Homo sapiens). The experiment in a line: Agonist activity at human TPOR expressed in mouse BaF3 cells at 300 nM.

`CC1=NN(c2ccc3c(c2)CCC3)C(=O)/C1=C(/C)NNC(=O)N1CCc2cc(C(=O)O)ccc21` displayed a Cmax in data set [1] of 3550 ng/mL. In data set [2], the half-life was 1.48 h. In data set [3], the exposure AUC(0-t) was found to be 4460 ng·h/mL. Also, the CL/F in data set [4] is 20.5 mL/min/kg. The same molecule showed an EC50 on Thrombopoietin receptor of 46 nM.
Molecule `CC1=NN(c2ccc(C)c(C)c2)C(=O)/C1=C(/C)NNC(=S)N1CCCc2cc(C(=O)O)ccc21` returned a half-maximal effective concentration (EC50) on Thrombopoietin receptor of 64 nM.
On to `C/C(NNC(=S)N1CCCc2cc(C(=O)O)ccc21)=C1/C(=O)N(c2ccc(C)c(C)c2)c2ccccc21`, for which the % activity vs 10 ng/ml TPO in data set [5] stood at 30.9%; in data set [6] it was 33.4%.
As for `C/C(NNC(=S)N1CCc2cc(C(=O)O)ccc21)=C1/C(=O)N(c2ccc(C)cc2)c2ccc(F)cc21`, the figures for the % activity vs 10 ng/ml TPO in data set [5] and in data set [6] were 78.1% and 122%, respectively.
Turning to `CCNC(=O)c1ccc2c(c1)CCN2C(=S)NN/C(C)=C1\C(=O)N(c2ccc(C)c(C)c2)N=C1C`, at Thrombopoietin receptor, a half-maximal effect (EC50) was put at 26 nM. This lies in the double-digit nanomolar range.
As to `C/C(NNC(=S)N1CCc2cc(C(=O)O)ccc21)=C1/C(=O)N(c2ccc3c(c2)CCC3)c2ccccc21`, the values for the % activity vs 10 ng/ml TPO in data set [5] and in data set [6] were 14.3% and 75.8%, respectively.
The like results for `C/C(NNC(=S)N1CCCc2cc(C(=O)O)ccc21)=C1/C(=O)N(c2ccc(C)cc2)c2ccccc21` were, in that order, 47.3% and 101%.
As for `CC1=NN(c2ccc(C)c(C)c2)C(=O)/C1=C(/C)NNC(=O)N1CCc2cc(C(=O)O)ccc21`, in data set [1], the highest level (Cmax) was 859 ng/mL. Further, in data set [2], the half-life is 1.86 h. This molecule showed an AUC(0-t) in data set [3] of 923 ng·h/mL. The CL/F in data set [4] is 113 mL/min/kg. The same molecule registered an EC50 on Thrombopoietin receptor of 42 nM.
As for `CNC(=O)c1ccc2c(c1)CCN2C(=S)NN/C(C)=C1\C(=O)N(c2ccc(C)c(C)c2)N=C1C`, the 50% effective concentration (EC50) on Thrombopoietin receptor turned out to be 22 nM.
As for `C/C(NNC(=S)N1CCc2cc(C(=O)O)ccc21)=C1/C(=O)N(c2ccc3c(c2)CCC3)c2ccc(F)cc21`, the % activity vs 10 ng/ml TPO in data set [5] turned out to be 3.2%; in data set [6] it was 10.6%.
The molecule `CC1=NN(c2ccc(C)c(C)c2)C(=O)/C1=C(/C)NNC(=S)N1CCc2cc(C(=O)N3CCOCC3)ccc21` came in with an EC50 at Thrombopoietin receptor of 31 nM.
Same read-out and setting: with `CC1=NN(c2ccc(C)c(C)c2)C(=O)/C1=C(/C)NNC(=S)N1CCc2cc(C(=O)O)ccc21` the figure was 6 nM.
In the case of `C/C(NNC(=S)N1CCc2cc(C(=O)O)ccc21)=C1/C(=O)N(c2ccc(C)c(C)c2)c2ccccc21`, the results for the % activity vs 10 ng/ml TPO in data set [5] and in data set [6] were 72.4% and 138%, respectively.
With `CC1=NN(c2ccc3c(c2)CCC3)C(=O)/C1=C(/C)NNC(=S)N1CCCc2cc(C(=O)O)ccc21`, at Thrombopoietin receptor, the half-maximal effective concentration (EC50) worked out at 35 nM.
Turning to `C/C(NNC(=S)N1CCc2cc(C(=O)O)ccc21)=C1/C(=O)N(c2ccc(C)cc2)c2ccccc21`, the % activity vs 10 ng/ml TPO was found to be 47.8% in data set [5] and 107% in data set [6].
Molecule `CC1=NN(c2ccc3c(c2)CCC3)C(=O)/C1=C(/C)NNC(=S)N1CCc2cc(C(=O)O)ccc21` returned an EC50 on Thrombopoietin receptor of 3 nM. This counts as single-digit nanomolar.
